Shown are actives, neighbours in structure and some others; about 1.4% of the full set was active somewhere.
Arrestin-AP2 inh: human beta-arrestin and AP2 interaction inhibition. inhibition, % at 10 µM. FITC-arrestin peptide / GST-AP2 beads, flow cytometry; AP2 beta2 appendage carries R879A mutation. hit rate 0.31% among 340,000. AID 504490;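 active means inhibition above a set limit, near 3 SD of compounds lacking own fluorescence, cut at about 54% in these data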;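 further: plate controls were DMSO wells for no effect and 5 µM unlabelled arrestin peptide for full effect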
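Assay system: GST-AP2 R879A bound to glutathione beads, E. coli-expressed; Medium: PBS with 0.05% Tween 20 and 0.1% BSA; Also added: fluorescein-tagged arrestin peptide at 50 nM final; Timing: 12 min plus 1 h, RT; Measured by: flow cytometry, FL1 (488/535 nm); Evaluation: percent drop in bead-associated FITC signal.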
CAL PDZ FP-1: blocks peptide binding to the human CAL PDZ domain. inhibition, % at 24.9 µM. AID 602252. hit rate 0.92% among 300,000. purified CAL PDZ, TMR-peptide fluorescence polarization, 1 h. Q9HD26;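 active means mean inhibition of at least 30% with at least half of replicates also reaching 30%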;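 further: 0% = DMSO neutral control and 100% = excess unlabeled competitor peptide PRC23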
DDE Tn6 FP inh: DD(E)-Tn6 binding inhibition, primary FP screen. Fibrin DD(E) TRITC-Tn6 fluorescence polarization displacement. inhibition, % at 8.3 µM. hit rate 0.21% among 370,000;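 active means inhibition above a per-campaign cutoff: mean of compounds within control limits plus 3 SD, cut at about 15% in these data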;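 further: 0% = median of all compound wells on the plate and 100% = blocking peptide control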
Target sequence (P02675 whole entry, looked up): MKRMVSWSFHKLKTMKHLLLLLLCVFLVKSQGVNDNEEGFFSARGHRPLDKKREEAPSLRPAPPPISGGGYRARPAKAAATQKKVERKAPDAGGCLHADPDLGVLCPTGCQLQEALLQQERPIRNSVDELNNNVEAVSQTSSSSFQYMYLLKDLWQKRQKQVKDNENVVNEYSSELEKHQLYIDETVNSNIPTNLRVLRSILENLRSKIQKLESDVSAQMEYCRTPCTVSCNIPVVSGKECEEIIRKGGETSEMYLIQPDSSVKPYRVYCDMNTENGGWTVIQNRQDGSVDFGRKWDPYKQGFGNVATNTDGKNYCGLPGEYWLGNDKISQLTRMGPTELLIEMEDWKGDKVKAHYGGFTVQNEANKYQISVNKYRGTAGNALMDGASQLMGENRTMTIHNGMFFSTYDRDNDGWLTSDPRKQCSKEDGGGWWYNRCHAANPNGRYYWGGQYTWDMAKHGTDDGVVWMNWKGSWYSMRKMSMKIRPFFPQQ
CAL PDZ FP-2: human CAL PDZ-peptide interaction inhibition. Q9HD26. hit rate 0.02% among 330,000. AID 504414. inhibition, % at 20 µM. purified CAL PDZ, TMR-peptide fluorescence polarization, 1 h;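 active means highest replicate inhibition of at least 40%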;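 further: plate controls were DMSO neutral control wells for no effect and unlabeled competitor peptide control wells for full effect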
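Material – purified CerCALP PDZ construct · Detection – FP readout, S and P plane fluorescence · Measure – percent inhibition from loss of millipolarization · Controls – unlabelled peptide for full inhibition, DMSO wells as neutral · Probe or stimulus – TMR-labelled reporter peptide T*-PRC34 bound in PDZ groove · Times – 1 h at RT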
DDE Tn7 FP inh: inhibitors of Tn7 peptide binding to human fibrin DD(E). P02675. FP displacement of FITC-Tn7 peptide from fibrin DD(E); 0% = median of compound wells per plate. inhibition, % at 8.3 µM. hit rate 0.13% among 370,000;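 active means inhibition above the mean of compounds falling within the control limits plus 3 SD of them, cut at about 14% in these data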;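 further: 0% = plate median of compound wells and 100% = 10 µM Aha-Tn7 peptide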
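assay system = human clot-derived fibrin DD(E) complex | quantity = Fibrin-DD(E) at 2 µM final | timing = 10 min preincubation, 3 h with tracer, room temperature | signal = fluorescence polarization | measure = percent inhibition | benchmarks = high control wells with 10 µM unlabelled Aha-Tn7 peptide (full inhibition) | replicates = singlicate testing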
DDE Tn6 FP ctr: counter-screen for inhibitors of Tn6 peptide binding to fibrin DD(E). inhibition, % at 8.3 µM. hit rate 2% among 680. shares compounds with DDE Tn6 FP inh. TRITC-Tn6 fluorescence polarization displacement; 0% = median of compound wells, not DMSO;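 active means inhibition above the mean of test compounds lying between the control limits plus 3 SD of those, cut at about 14% in these data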;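 further: 0% = median of compound wells and 100% = wells with Aha-Tn7 blocking peptide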
DDE Tn6 confirm: confirmation of inhibitors of Tn6 binding to human fibrin DD(E) | AID 720631 | inhibition, % at 8.3 µM | shares compounds with DDE Tn6 FP inh | hit rate 10% among 680 | FP displacement of TRITC-Tn6 peptide from DD(E); 0% = per-plate median of test wells;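 active means inhibition above the mean of compounds lying within the control limits plus 3 SD, cut at about 16% in these data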;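 further: 100% = high control wells holding a competing inhibitor peptide at 10 µM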
Active calls of the source: *; · = not tested or not shown; + = active, no number.

SMILES | Arrestin-AP2 inh | CAL PDZ FP-1 | DDE Tn6 FP inh | CAL PDZ FP-2 | DDE Tn7 FP inh | DDE Tn6 FP ctr | DDE Tn6 confirm
Cc1ccc(CNS(=O)(=O)NCc2ccccc2)cc1 | 7 | -3 | -1 | -1 | -2 | · | ·
CCOC(=O)C(CNc1ccc(O)cc1)NC(=O)c1ccccc1 (stereo not given) | · | · | 66* | · | 1 | 8 | 10
Cc1ccc(O)c(CP(=O)(c2ccccc2)c2ccccc2)c1 | 0 | 2 | 2 | -1 | -4 | · | ·
CCOC(=O)NC(=O)CSc1nc(C)cc(C(F)(F)F)c1C#N | 2 | -2 | 15* | -1 | 9 | 5 | 1
CCC1(C)CC(CCN(Cc2ccco2)C(C)=O)(c2ccccc2)CCO1 (stereo not given) | 9 | -2 | 17* | -3 | -1 | 4 | 3
COc1cccc2cc(-c3n[nH]c(=S)n3C)oc12 | -7 | -4 | 18* | -2 | 3 | 0 | -18
CCCCCCCCN1CCS(=O)(=O)N(Cc2ccc(Cl)cc2)C(C(=O)OC)C1 (stereo not given) | · | · | -2 | · | 1 | · | ·
CC1N(C)c2cc(NC(=O)c3ccco3)ccc2C1(C)C (stereo not given) | 3 | -193 | + | -38 | -20 | 2 | 5
CCCn1c(=O)c(C(=O)NCCc2ccccc2)c(O)c2ccccc21 | -4 | -2 | -2 | · | -3 | · | ·
Cc1ccccc1NC(=S)NCc1ccc2c(c1)cc(C)n2C | 0 | · | 20* | -1 | 9 | 3 | -5
c1cc(CNc2ccc3c(c2)OCO3)ccn1 | 17 | 2 | 16* | 0 | 6 | -1 | -3
CCCS(=O)(=O)N1CCN(C(=O)c2ccc(-c3ccccc3)cc2)CC1 | -7 | -2 | 15* | -1 | 11 | -4 | -7
Cc1ccc(-n2c(SCC(=O)Nc3ccc(OCc4ccccc4)cc3)nnc2-c2ccccc2)cc1 | · | · | -3 | · | 1 | · | ·
CC[C@]12c3[nH]c4ccc(Cl)cc4c3CCN1C(=O)[C@@H](CC(=O)NC(C)(C)C)C[C@@H]2C(=O)N1CCN(C(=O)c2ccco2)CC1 | 29 | -4 | 16* | 0 | 6 | 8 | 6
COc1ccc(CN2C/C(=C/C3=CCCCC3)N(C(=O)OCc3ccccc3)C2=N)c(OC)c1 | · | · | -1 | · | -8 | · | ·
CC12CCC(C(=O)NCC3CCCO3)(OC1=O)C2(C)C (stereo not given) | 16 | -1 | 16* | 0 | 2 | 4 | 3
Cc1cc(Sc2nc(NC(C)(C)C)nc(N3CCOCC3)n2)nc(Cl)n1 | -2 | -1 | 17* | 0 | 0 | 5 | -1
CCOC(=O)[C@]12CCCC3=C1N(CCC3)C(=O)[C@@H](CC(=O)NCCCN1CCCC1=O)C2 | · | · | 3 | · | -8 | · | ·
COC(=O)C/C=C/[C@H](C)[C@@H](NC(=O)C(F)(F)F)c1ccccc1Br | · | · | 0 | · | 0 | · | ·
CCCCNC(=O)C1(C(C)=O)CC(C(=O)OCC)=NO1 (stereo not given) | · | · | 9 | · | 1 | · | ·
COc1ccccc1N1CCN(C2CCCN(C(=O)c3cc(C(C)C)on3)C2)CC1 (stereo not given) | · | · | -7 | · | -4 | · | ·
COc1ccccc1C(=O)NC(=O)COC(=O)c1ccc(NC(=O)CC#N)cc1 | 41 | 3 | 18* | -2 | 2 | 3 | -1
CCCC(=O)Nc1cc(OC)c(NC(=S)Nc2ccc(CC)cc2)cc1OC | -1 | -1 | 36* | 2 | 4 | 4 | 3
O=C(Nc1ccccc1[N+](=O)[O-])NC1CCCCN(Cc2ccc(Cl)cc2)C1=O (stereo not given) | · | · | -1 | · | 1 | · | ·
N#Cc1ccc(OCC(=O)N(C2CCCCC2)C2CCS(=O)(=O)C2)cc1 (stereo not given) | 2 | -3 | 16* | 0 | -1 | 10 | 6
SMILES | Arrestin-AP2 inh | CAL PDZ FP-1 | DDE Tn6 FP inh | CAL PDZ FP-2 | DDE Tn7 FP inh | DDE Tn6 FP ctr | DDE Tn6 confirm
O=C(Nc1nccs1)c1ccc(-c2ccc(F)c(Cl)c2)o1 | -1 | 0 | 27* | -3 | 4 | 2 | 16*
CCOc1cccc(-c2nnc(SCC(=O)Nc3ccc4c(c3)OCO4)n2N)c1 | · | · | 2 | · | 9 | · | ·
CCOC(=O)[C@@]12CCCC=C1N(CCc1ccc(Cl)cc1)C(=O)[C@H]2CC(=O)NCc1ccc(OC)c(OC)c1 | · | · | -2 | · | 9 | · | ·
Cc1cc(C(=O)COc2cccc3cccnc23)c(C)n1C | -1 | 0 | 30* | -1 | 5 | 10 | 6
CC(Cl)C(=O)N1c2ccccc2CCc2ccccc21 (stereo not given) | -10 | -4 | -7 | 0 | -4 | · | ·
COc1cc(OC)cc(-c2c(-c3ccc(F)cc3)c3cc(-c4ccc5c(c4)OCCO5)ccc3n2C)c1 | 27 | 0 | 53* | 0 | -1 | -8 | -6
Cc1noc(C)c1S(=O)(=O)N(CC(=O)NCc1ccccc1)c1ccc(C(C)C)cc1 | 10 | · | -1 | 0 | -2 | · | ·
COc1ccc(C(=O)NCc2ccc3c(c2)cc(C)n3C)cc1OC | 35 | · | 37* | 0 | 4 | 1 | 1
COC(=O)[C@]1(CNC(=O)C(F)(F)F)CC(=O)N(C)[C@@H]1c1ccccc1 | · | · | -1 | · | 8 | · | ·
Cc1ccc(C)c(-n2nnnc2SCC(=O)NNC(=O)c2ccco2)c1 | 23 | · | 20* | 0 | 5 | -3 | -5
COc1ccccc1-n1c(SCC(=O)NC2CCS(=O)(=O)C2)nc2ccccc2c1=O (stereo not given) | 15 | 30 | 15* | 0 | 2 | 7 | 4
COCC1CN(CCc2ccc(F)cc2)S(=O)(=O)c2c(F)cccc2O1 (stereo not given) | · | · | 0 | · | 7 | · | ·
COc1ccc2c(c1)N[C@@](CCNC=O)(c1[nH]c3ccccc3c1CCNC=O)C2=O | · | · | 3 | · | -2 | · | ·
Cc1ccc(NC(=O)Cn2c(O)c(N=NC(N)=S)c3ccccc32)cc1 | 35 | -1 | -4 | -1 | -2 | · | ·
O=C(Nc1cccc(Cl)c1)OC1CCC12CCC(c1ccccc1)CC2 (stereo not given) | · | · | -4 | · | 7 | · | ·
CCN(CC)c1ccc(C(=O)c2ccccc2C(=O)O)c(O)c1 | -1 | · | 15* | 0 | -2 | 2 | 15
CCN(CC)c1ccc(/C=N/N(c2ccccc2)c2ccccc2)c(O)c1 | -1 | · | 7 | -1 | -2 | · | ·
O=C(NCc1ccco1)C1CCCN(S(=O)(=O)c2ccc([N+](=O)[O-])cc2)C1 (stereo not given) | · | · | 3 | · | -7 | · | ·
Cc1ccc(-c2ccc(SCC(=O)c3ccccc3)nn2)cc1 | 26 | -1 | 4 | -2 | 6 | · | ·
